Converted amounts (≈) assume the structure as drawn. The source made the active and inactive calls. The calls are words filed in the database; no cut-off is given here.
What was measured:
[1] = Dissociation constant, pKa of the compound; format: physicochemical
[2] = biological target: Acetylcholinesterase (Homo sapiens, UniProt P22303); assay: Inhibition of AChE (unknown origin) by Ellman colorimetric method
[3] = system: Aedes aegypti; assay: Insecticidal activity against third-instar larvae of Aedes aegypti assessed as mortality at 140 ppm after 24 to 48 hrs; format: functional, organism-based
Method in brief: (§1)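 Diagnostic screen with third-instar larvae. Five larvae per pot, four replicates per concentration. Compounds tested at 300, 270, 180, 140, 70, 60, 45 and 25 ppm. Control pots held 1% DMSO only. Mortality was scored at 24 and 48 h. Larvae that could not reach the water surface when touched were counted as dead.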

[4] = system: Aedes aegypti; assay: Insecticidal activity against third-instar larvae of Aedes aegypti assessed as mortality after 24 hrs; format: functional
Method in brief: (§2)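 In a second bioassay, third-instar larvae were exposed to 150, 130, 100, 85 and 55 ppm, with a 1% DMSO control. Five larvae per pot, four replicates. Death was scored as failure to reach the water surface when touched, at 24 h or 48 h. LC50 and LC99 with confidence intervals came from probit analysis.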

[5] = system: Aedes aegypti; assay: Insecticidal activity against third-instar larvae of Aedes aegypti assessed as mortality after 48 hrs; format: functional; method in brief: as §2
[6] = system: Aedes aegypti; assay: Insecticidal activity against third-instar larvae of Aedes aegypti assessed as mortality at 300 ppm after 24 to 48 hrs; format: functional, organism-based; method in brief: as §1
[7] = system: Aedes aegypti; assay: Insecticidal activity against third-instar larvae of Aedes aegypti assessed as mortality at 180 ppm after 24 to 48 hrs; format: functional, organism-based; method in brief: as §1
[8] = system: Aedes aegypti; assay: Insecticidal activity against third-instar larvae of Aedes aegypti assessed as mortality at 25 ppm after 24 to 48 hrs; format: functional, organism-based; method in brief: as §1
[9] = system: Aedes aegypti; assay: Insecticidal activity against third-instar larvae of Aedes aegypti assessed as mortality at 60 ppm after 24 to 48 hrs; format: functional, organism-based; method in brief: as §1
[10] = system: Aedes aegypti; assay: Insecticidal activity against third-instar larvae of Aedes aegypti assessed as mortality at 45 ppm after 24 to 48 hrs; format: functional, organism-based; method in brief: as §1
[11] = system: Aedes aegypti; assay: Insecticidal activity against third-instar larvae of Aedes aegypti assessed as mortality at 70 ppm after 24 to 48 hrs; format: functional, organism-based; method in brief: as §1
[12] = system: Aedes aegypti; assay: Insecticidal activity against third-instar larvae of Aedes aegypti assessed as mortality at 270 ppm after 24 to 48 hrs; format: functional, organism-based; method in brief: as §1
[13] = system: Aedes aegypti; assay: Insecticidal activity against third-instar larvae of Aedes aegypti assessed as mortality; format: functional
Method in brief: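 Third-instar larvae exposed in a diagnostic screen to 1000, 300, 270, 180, 140, 70, 60, 45 and 25 ppm. Five larvae per pot, four replicates per concentration, 1% DMSO-only control. Mortality scored at 24 and 48 h; larvae unable to reach the water surface when touched were counted dead.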

Acetylcholinesterase, sequence (P22303 whole entry): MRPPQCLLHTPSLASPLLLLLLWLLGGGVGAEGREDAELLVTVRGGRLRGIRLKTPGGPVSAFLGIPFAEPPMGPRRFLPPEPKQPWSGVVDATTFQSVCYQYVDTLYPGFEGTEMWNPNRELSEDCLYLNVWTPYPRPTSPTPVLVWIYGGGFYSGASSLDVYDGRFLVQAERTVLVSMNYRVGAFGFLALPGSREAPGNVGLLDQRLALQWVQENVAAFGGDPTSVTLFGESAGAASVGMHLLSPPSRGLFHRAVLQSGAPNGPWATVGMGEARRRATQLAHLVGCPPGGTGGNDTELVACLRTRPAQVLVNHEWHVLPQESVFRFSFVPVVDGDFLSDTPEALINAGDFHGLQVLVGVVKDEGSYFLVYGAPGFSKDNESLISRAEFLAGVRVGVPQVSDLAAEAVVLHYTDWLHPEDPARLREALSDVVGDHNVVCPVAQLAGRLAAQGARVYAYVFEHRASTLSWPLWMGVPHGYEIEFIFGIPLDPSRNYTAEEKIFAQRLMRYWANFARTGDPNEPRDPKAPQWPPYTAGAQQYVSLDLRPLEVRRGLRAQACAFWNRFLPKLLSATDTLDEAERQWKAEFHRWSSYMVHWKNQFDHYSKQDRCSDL

Row | Structure (SMILES) | pKa [1] | IC50 [2] | other results
1 | COc1cc(C(C#N)N2CCN(C)CC2)cc(OC)c1OC (racemic) | 7.6 | 406 µM | 
2 | N#CC(c1ccc2c(c1)OCO2)N1CCOCC1 (racemic) | 2.2 | 58 µM | Activity [3]: Active
3 | COc1cc(C(C#N)N2CCOCC2)cc(OC)c1OC (racemic) | 2.1 | 389 µM | 
4 | CN1CCN(C(C#N)c2ccc3c(c2)OCO3)CC1 (racemic) | 7.6 | 275 µM | 
5 | N#CC(c1ccc(O)cc1)N1CCOCC1 (racemic) | 2.4 |  | 
6 | COc1ccc(C(C#N)N2CCCCC2)cc1OC (racemic) | 4 | 45 µM | LC99 [4]: 147.54 ppm; LC50 ([4]; Aedes aegypti, 24 h): 88.1 µg/mL (≈ 338 µM); LC99 [5]: 155.57 ppm; LC50 ([5]; Aedes aegypti, 48 h): 87.5 µg/mL (≈ 336 µM); Activity [6]: Active; Activity [7]: Active
7 | N#CC(c1ccc(O)cc1)N1CCCCC1 (racemic) | 4.2 | 93 µM | 
8 | COc1cc(C(C#N)N2CCCCC2)ccc1O (racemic) | 4.1 | 448 µM | 
9 | COc1cc(C(C#N)N2CCOCC2)ccc1O (racemic) | 2.3 | 409 µM | 
10 | COc1ccc(C(C#N)N2CCN(C)CC2)cc1OC (racemic) | 7.6 | 379 µM | 
11 | COc1ccc(C(C#N)N2CCCC2)cc1OC (racemic) | 4.3 | 42 µM | Activity [8]: Active; Activity [3]: Active; Activity [9]: Active; Activity [7]: Active
12 | COc1ccc(C(C#N)N2CCOCC2)cc1OC (racemic) | 2.2 | 54 µM | Activity [3]: Active
13 | N#CC(c1ccc2c(c1)OCO2)N1CCCCC1 (racemic) | 4 | 61.4 µM | Activity [8]: Active; Activity [10]: Active; Activity [11]: Active; Activity [3]: Active; Activity [7]: Active; Activity [12]: Active
14 | N#CC(c1ccc2c(c1)OCO2)N1CCCC1 (racemic) | 4.3 | 51 µM | Activity [3]: Active; Activity [7]: Active; Activity [12]: Active
15 | COc1cc(C(C#N)N2CCCCC2)cc(OC)c1OC (racemic) | 3.9 | 381 µM | 
16 | COc1cc(C(C#N)N2CCCC2)cc(OC)c1OC (racemic) | 4.2 | 321 µM | 
17 | COc1ccc(C(C#N)N2CCCCC2)cc1O (racemic) | 4 | 478 µM | 
18 | COc1ccc(C(C#N)N2CCCC2)cc1O (racemic) | 4.3 | 394 µM | 
19 | COc1ccc(C(C#N)N2CCOCC2)cc1O (racemic) | 2.2 | 363 µM | 
20 | COc1ccc(C(C#N)N2CCN(C)CC2)cc1O (racemic) | 7.7 | 350 µM | 
21 | COc1cc(C(C#N)N2CCCC2)ccc1O (racemic) | 4.4 | 358 µM | 
22 | COc1cc(C(C#N)N2CCN(C)CC2)ccc1O (racemic) | 7.7 | 340 µM | 
23 | N#CC(c1ccc(O)cc1)N1CCCC1 (racemic) | 4.5 |  | 
24 | CN1CCN(C(C#N)c2ccc(O)cc2)CC1 (racemic) | 7.7 |  | 
25 | CCOP(=S)(OCC)Oc1cc(C)nc(C(C)C)n1 [DIMPYLATE] |  | 1.9 µM | 
26 | COP(=S)(OC)Oc1ccc(Sc2ccc(OP(=S)(OC)OC)cc2)cc1 [TEMEFOS] |  |  | LC50 [13]: 0.006 µg/mL (≈ 0.0129 µM)
